Reference: ChEMBL document CHEMBL4152256, “Structure-activity relationship of new antimalarial 1-aryl-3-susbtituted propanol derivatives: Synthesis, preliminary toxicity profiling, parasite life cycle stage studies, target exploration, and targeted delivery” (Eur J Med Chem, 2018)

Key:
Plasmodium falciparum [1] = test: Antiplasmodial activity against multidrug-resistant Plasmodium falciparum FCR-3 by [3H]-hypoxanthine incorporation assay; type: functional, organism-based, FCR-3/Gambia; conditions: Plasmodium falciparum, FCR-3/Gambia
Summary of the method: (§1)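 Blood-stage P. falciparum 3D7 and FCR-3 were tested by a modified [3H]-hypoxanthine incorporation assay. Chloroquine was the reference in all runs.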

[2] = Cytotoxicity against human HepG2A16 cells by MTT assay; type: cell-based; conditions: HepG2A16 cells
Summary of the method: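 MTT viability assay on HepG2-A16 cells, giving CC50 values.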

Plasmodium falciparum [3] = test: Antiplasmodial activity against chloroquine-sensitive Plasmodium falciparum 3D7 by [3H]-hypoxanthine incorporation assay; type: functional, organism-based; conditions: Plasmodium falciparum, 3D7; summary of the method: as §1
[4] = Selectivity index, ratio of CC50 for human HepG2A16 cells by MTT assay to IC50 for multidrug-resistant Plasmodium falciparum FCR-3; type: toxicity; conditions: HepG2A16 cells, read-out: Ratio CC50/IC50
Summary of the method: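 HepG2-A16 human hepatoma cells were tested by MTT viability assay to give CC50. Blood-stage activity was measured against the multidrug-resistant P. falciparum FCR-3 strain by [3H]-hypoxanthine incorporation to give IC50. SI = CC50 HepG2 / FCR-3 IC50.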

[5] = Genotoxicity in Salmonella typhimurium TA1535 harboring pSK1002 assessed as umu gene induction at 0.031 mg/ml in presence of Sprague-Dawley rat liver S9 fraction after by SOS/umu assay relative to control; type: toxicity, organism-based; conditions: salmonella enterica subsp. enterica serovar typhimurium, read-out: FC
[6] = Genotoxicity in Salmonella typhimurium TA1535 harboring pSK1002 assessed as umu gene induction at 0.002 mg/ml in absence of Sprague-Dawley rat liver S9 fraction after by SOS/umu assay relative to control; type: toxicity, organism-based; conditions: salmonella enterica subsp. enterica serovar typhimurium, read-out: FC
[7] = Genotoxicity in Salmonella typhimurium TA1535 harboring pSK1002 assessed as umu gene induction at 0.004 mg/ml in presence of Sprague-Dawley rat liver S9 fraction after by SOS/umu assay relative to control; type: toxicity, organism-based; conditions: salmonella enterica subsp. enterica serovar typhimurium, read-out: FC
[8] = Genotoxicity in Salmonella typhimurium TA1535 harboring pSK1002 assessed as survival at 0.002 mg/ml in presence of Sprague-Dawley rat liver S9 fraction after by SOS/umu assay relative to control; type: toxicity, organism-based; conditions: salmonella enterica subsp. enterica serovar typhimurium, read-out: Survival
[9] = Genotoxicity in Salmonella typhimurium TA1535 harboring pSK1002 assessed as survival at 0.004 mg/ml in presence of Sprague-Dawley rat liver S9 fraction after by SOS/umu assay relative to control; type: toxicity, organism-based; conditions: salmonella enterica subsp. enterica serovar typhimurium, read-out: Survival
[10] = Genotoxicity in Salmonella typhimurium TA1535 harboring pSK1002 assessed as survival at 0.004 mg/ml in absence of Sprague-Dawley rat liver S9 fraction after by SOS/umu assay relative to control; type: toxicity, organism-based; conditions: salmonella enterica subsp. enterica serovar typhimurium, read-out: Survival
[11] = Genotoxicity in Salmonella typhimurium TA1535 harboring pSK1002 assessed as umu gene induction at 0.008 mg/ml in absence of Sprague-Dawley rat liver S9 fraction after by SOS/umu assay relative to control; type: toxicity, organism-based; conditions: salmonella enterica subsp. enterica serovar typhimurium, read-out: FC
[12] = Genotoxicity in Salmonella typhimurium TA1535 harboring pSK1002 assessed as umu gene induction at 0.004 mg/ml in absence of Sprague-Dawley rat liver S9 fraction after by SOS/umu assay relative to control; type: toxicity, organism-based; conditions: salmonella enterica subsp. enterica serovar typhimurium, read-out: FC
[13] = Genotoxicity in Salmonella typhimurium TA1535 harboring pSK1002 assessed as survival at 0.001 mg/ml in presence of Sprague-Dawley rat liver S9 fraction after by SOS/umu assay relative to control; type: toxicity, organism-based; conditions: salmonella enterica subsp. enterica serovar typhimurium, read-out: Survival
[14] = Genotoxicity in Salmonella typhimurium TA1535 harboring pSK1002 assessed as umu gene induction at 0.001 mg/ml in presence of Sprague-Dawley rat liver S9 fraction after by SOS/umu assay relative to control; type: toxicity, organism-based; conditions: salmonella enterica subsp. enterica serovar typhimurium, read-out: FC
[15] = Genotoxicity in Salmonella typhimurium TA1535 harboring pSK1002 assessed as survival at 0.016 mg/ml in absence of Sprague-Dawley rat liver S9 fraction after by SOS/umu assay relative to control; type: toxicity, organism-based; conditions: salmonella enterica subsp. enterica serovar typhimurium, read-out: Survival
[16] = Genotoxicity in Salmonella typhimurium TA1535 harboring pSK1002 assessed as survival at 0.001 mg/ml in absence of Sprague-Dawley rat liver S9 fraction after by SOS/umu assay relative to control; type: toxicity, organism-based; conditions: salmonella enterica subsp. enterica serovar typhimurium, read-out: Survival
[17] = Genotoxicity in Salmonella typhimurium TA1535 harboring pSK1002 assessed as survival at 0.008 mg/ml in presence of Sprague-Dawley rat liver S9 fraction after by SOS/umu assay relative to control; type: toxicity, organism-based; conditions: salmonella enterica subsp. enterica serovar typhimurium, read-out: Survival
[18] = Genotoxicity in Salmonella typhimurium TA1535 harboring pSK1002 assessed as survival at 0.031 mg/ml in absence of Sprague-Dawley rat liver S9 fraction after by SOS/umu assay relative to control; type: toxicity, organism-based; conditions: salmonella enterica subsp. enterica serovar typhimurium, read-out: Survival
[19] = Genotoxicity in Salmonella typhimurium TA1535 harboring pSK1002 assessed as umu gene induction at 0.016 mg/ml in presence of Sprague-Dawley rat liver S9 fraction after by SOS/umu assay relative to control; type: toxicity, organism-based; conditions: salmonella enterica subsp. enterica serovar typhimurium, read-out: FC
[20] = Genotoxicity in Salmonella typhimurium TA1535 harboring pSK1002 assessed as survival at 0.008 mg/ml in absence of Sprague-Dawley rat liver S9 fraction after by SOS/umu assay relative to control; type: toxicity, organism-based; conditions: salmonella enterica subsp. enterica serovar typhimurium, read-out: Survival
[21] = Genotoxicity in Salmonella typhimurium TA1535 harboring pSK1002 assessed as survival at 0.002 mg/ml in absence of Sprague-Dawley rat liver S9 fraction after by SOS/umu assay relative to control; type: toxicity, organism-based; conditions: salmonella enterica subsp. enterica serovar typhimurium, read-out: Survival
[22] = Genotoxicity in Salmonella typhimurium TA1535 harboring pSK1002 assessed as survival at 0.016 mg/ml in presence of Sprague-Dawley rat liver S9 fraction after by SOS/umu assay relative to control; type: toxicity, organism-based; conditions: salmonella enterica subsp. enterica serovar typhimurium, read-out: Survival
[23] = Genotoxicity in Salmonella typhimurium TA1535 harboring pSK1002 assessed as umu gene induction at 0.008 mg/ml in presence of Sprague-Dawley rat liver S9 fraction after by SOS/umu assay relative to control; type: toxicity, organism-based; conditions: salmonella enterica subsp. enterica serovar typhimurium, read-out: FC
[24] = Genotoxicity in Salmonella typhimurium TA1535 harboring pSK1002 assessed as umu gene induction at 0.016 mg/ml in absence of Sprague-Dawley rat liver S9 fraction after by SOS/umu assay relative to control; type: toxicity, organism-based; conditions: salmonella enterica subsp. enterica serovar typhimurium, read-out: FC
[25] = Genotoxicity in Salmonella typhimurium TA1535 harboring pSK1002 assessed as umu gene induction at 0.031 mg/ml in absence of Sprague-Dawley rat liver S9 fraction after by SOS/umu assay relative to control; type: toxicity, organism-based; conditions: salmonella enterica subsp. enterica serovar typhimurium, read-out: FC
[26] = Genotoxicity in Salmonella typhimurium TA1535 harboring pSK1002 assessed as umu gene induction at 0.002 mg/ml in presence of Sprague-Dawley rat liver S9 fraction after by SOS/umu assay relative to control; type: toxicity, organism-based; conditions: salmonella enterica subsp. enterica serovar typhimurium, read-out: FC
[27] = Genotoxicity in Salmonella typhimurium TA1535 harboring pSK1002 assessed as survival at 0.031 mg/ml in presence of Sprague-Dawley rat liver S9 fraction after by SOS/umu assay relative to control; type: toxicity, organism-based; conditions: salmonella enterica subsp. enterica serovar typhimurium, read-out: Survival
[28] = Genotoxicity in Salmonella typhimurium TA1535 harboring pSK1002 assessed as umu gene induction at 0.001 mg/ml in absence of Sprague-Dawley rat liver S9 fraction after by SOS/umu assay relative to control; type: toxicity, organism-based; conditions: salmonella enterica subsp. enterica serovar typhimurium, read-out: FC

O=[N+]([O-])c1ccc(N2CCN(CCC(O)c3ccc(F)c4ccccc34)CC2)c(C(F)(F)F)c1 (configuration not stated)
IC50 (Plasmodium falciparum [1]): 0.5 µM

O=[N+]([O-])c1ccc(N2CCC(NCCC(O)c3ccc(F)c(F)c3)CC2)c(C(F)(F)F)c1 (configuration not stated)
CC50 [2]: 13.3 µM | IC50 (Plasmodium falciparum [3]): 0.67 µM | selectivity ratio [4]: 25 | IC50 (Plasmodium falciparum [1]): 0.53 µM

COc1ccccc1N1CCN(CCC(O)c2ccc(-c3ccccc3)cc2)CC1 (configuration not stated)
CC50 [2]: 24.4 µM | IC50 (Plasmodium falciparum [3]): 7.25 µM | selectivity ratio [4]: 9 | IC50 (Plasmodium falciparum [1]): 2.78 µM

COc1ccccc1N1CCN(CCC(O)c2ccccc2)CC1 (configuration not stated)
CC50 [2]: > 612 µM | IC50 (Plasmodium falciparum [3]): 13.9 µM | selectivity ratio [4]: > 39 | IC50 (Plasmodium falciparum [1]): 15.7 µM

N#Cc1ccc(C(O)CCNC2CCN(c3ccc([N+](=O)[O-])cc3C(F)(F)F)CC2)cc1 (configuration not stated)
CC50 [2]: 23 µM | IC50 (Plasmodium falciparum [3]): 4.22 µM | selectivity ratio [4]: 11 | IC50 (Plasmodium falciparum [1]): 2.02 µM

COc1ccc(C(O)CCN2CC=C(c3ccc(F)cc3)CC2)c(OC)c1 (configuration not stated)
CC50 [2]: 91.4 µM | IC50 (Plasmodium falciparum [3]): 24.1 µM | selectivity ratio [4]: 10 | IC50 (Plasmodium falciparum [1]): 9.48 µM

COC(=O)c1ccc(C(O)CCN2CC=C(c3ccc(F)cc3)CC2)cc1 (configuration not stated)
fold induction at 0.031 mg/ml [5]: 0.7 | fold induction at 0.002 mg/ml [6]: 0.9 | CC50 [2]: 509 µM | fold induction at 0.004 mg/ml [7]: 0.9 | IC50 (Plasmodium falciparum [3]): 10.5 µM | viability at 0.002 mg/ml [8]: 103% | selectivity ratio [4]: 451 | viability at 0.004 mg/ml [9]: 101% | viability at 0.004 mg/ml [10]: 99.4% | fold induction at 0.008 mg/ml [11]: 0.9 | fold induction at 0.004 mg/ml [12]: 0.8 | viability at 0.001 mg/ml [13]: 110% | fold induction at 0.001 mg/ml [14]: 0.8 | viability at 0.016 mg/ml [15]: 89.4% | viability at 0.001 mg/ml [16]: 124% | viability at 0.008 mg/ml [17]: 104% | viability at 0.031 mg/ml [18]: 94.4% | fold induction at 0.016 mg/ml [19]: 1 | viability at 0.008 mg/ml [20]: 97.5% | viability at 0.002 mg/ml [21]: 109% | viability at 0.016 mg/ml [22]: 103% | fold induction at 0.008 mg/ml [23]: 1 | fold induction at 0.016 mg/ml [24]: 1 | fold induction at 0.031 mg/ml [25]: 0.9 | IC50 (Plasmodium falciparum [1]): 1.13 µM | fold induction at 0.002 mg/ml [26]: 1 | viability at 0.031 mg/ml [27]: 138% | fold induction at 0.001 mg/ml [28]: 0.7

OC(CCN1CC=C(c2ccc(F)cc2)CC1)c1ccccc1 (configuration not stated)
CC50 [2]: 121 µM | IC50 (Plasmodium falciparum [3]): 10.6 µM | selectivity ratio [4]: 13 | IC50 (Plasmodium falciparum [1]): 9.04 µM

COc1ccc(C(O)CCN2CC=C(c3ccc(F)cc3)CC2)cc1 (configuration not stated)
CC50 [2]: 152 µM | IC50 (Plasmodium falciparum [3]): 18.2 µM | selectivity ratio [4]: 13 | IC50 (Plasmodium falciparum [1]): 11.5 µM
